Experimental data: ChEMBL document CHEMBL1828568, “Novel imaging agents for β-amyloid plaque based on the N-benzoylindole core” (Bioorg Med Chem Lett, 2011)

Experiment: Displacement of [125I]TZDM from amyloid beta (1 to 40) aggregates after 2 hrs by gamma counting
Method in brief: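 Competition binding against [125I]TZDM as radiolabeled standard, using Aβ1–40 aggregates; run in triplicate, results as mean ± SD.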

## O=C(/C=C/c1ccccc1)n1ccc2cc(F)ccc21
  Ki: 32.7 nM
